In assay [1] the test system is Adenosine A2 receptor (Homo sapiens), P29275+P29274 [W246A]. Put plainly: Displacement of [3H]ZM-241,385 from human N-terminal FLAG-tagged adenosine A2A receptor W246A 6.48 mutant expressed in HEK293 cell membrane assessed as radioligand binding at 10 uM by microbeta scintillation counting method relative to control. The class given is cell membranes. A digest of the protocol:
(§1)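 Membranes from HEK293 cells stably expressing hA2AAR-WT (15 µg protein) or transiently expressing W246A mutant (4 µg; harvested 48 h post-transfection), ADA-treated. Incubated 2 h at 25 °C in 50 mM Tris-HCl pH 7.4 with 2.5 nM [3H]ZM-241,385 ± 10 µM test compound; filtration, scintillation counting. 100% = no compound; 0% = nonspecific (100 µM NECA for WT, 10 µM ZM-241,385 for mutant). Means of ≥3 independent assays in duplicate.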

The target of assay [2] is T1, Adenosine receptor A2a (Homo sapiens, UniProt P29274). Put plainly: Displacement of [3H]ZM-241,385 from human N-terminal FLAG-tagged adenosine A2A receptor expressed in HEK293 cell membrane assessed as radioligand binding at 10 uM by microbeta scintillation counting method relative to control. Type of assay: cell membranes. The method, boiled down:
as §1
A general note: In a radioligand displacement assay an active substance lowers the binding of a labelled ligand.

The target of assay [3] is T1, Adenosine receptor A2a. Kind of assay: Displacement of [3H]ZM-241,385 from human N-terminal FLAG-tagged adenosine A2A receptor expressed in HEK293 cell membrane assessed as radioligand residence time at 100 uM by microbeta scintillation counting method. Type of assay: cell membranes. A digest of the protocol: (§2)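 Dissociation assay on HEK293 membranes (WT stable, 15 µg; W246A transient, 4 µg). Preequilibration with 2.5 nM [3H]ZM-241,385 for 1 h at 4 °C. Dissociation started with 100 µM NECA ± 100 µM compound (WT, times over 180 min) or 10 µM ZM-241,385 ± 10 µM compound (mutant, over 30 min). Filtration, scintillation counting. One-phase dissociation fit gave residence time versus control. ≥3 assays in duplicate.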

Assay [4] has as its system Adenosine A2 receptor (Homo sapiens), P29275+P29274 [W246A]. Kind of assay: Displacement of [3H]ZM-241,385 from human N-terminal FLAG-tagged adenosine A2A receptor W246A 6.48 mutant expressed in HEK293 cell membrane assessed as decrease in radioligand residence time at 10 uM by microbeta scintillation counting method relative to control. Type of assay: cell membranes. A digest of the protocol: as §2

The test system is the same in assay [5]. Put plainly: Displacement of [3H]ZM-241,385 from human N-terminal FLAG-tagged adenosine A2A receptor W246A 6.48 mutant expressed in HEK293 cell membrane assessed as radioligand residence time at 10 uM by microbeta scintillation counting method. The class given is cell membranes. The method, boiled down:
as §2

For assay [6], the target named is T1, Adenosine receptor A2a. Put plainly: Displacement of [3H]ZM-241,385 from human N-terminal FLAG-tagged adenosine A2A receptor expressed in HEK293 cell membrane assessed as decrease in radioligand residence time at 100 uM by microbeta scintillation counting method relative to control. Type of assay: cell membranes. A digest of the protocol:
as §2

A further assay addresses Adenosine A2 receptor (Homo sapiens, UniProt P29275+P29274, W246A). Kind of assay: Displacement of [3H]ZM-241,385 from human N-terminal FLAG-tagged adenosine A2A receptor W246A 6.48 mutant expressed in HEK293 cell membrane by microbeta scintillation counting method. Type of assay: cell membranes. The method, boiled down:
(§3)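 Competition binding to ADA-treated HEK293 membranes, WT receptor stably expressed (15 µg protein) or W246A mutant transiently expressed (4 µg). 2.5 nM [3H]ZM-241,385 with increasing compound concentrations, 2 h at 25 °C in 50 mM Tris-HCl pH 7.4. Filtration and scintillation counting. IC50 from a one-site fit. Nonspecific binding: 100 µM NECA (WT) or 10 µM ZM-241,385 (mutant). ≥3 independent assays in duplicate. Fold change = WT IC50 / mutant IC50.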

In another assay the test system is HEK293. Kind of assay: Ratio of IC50 for human N-terminal FLAG-tagged adenosine A2A receptor expressed in HEK293 cell membrane to IC50 for human N-terminal FLAG-tagged adenosine A2A receptor W246A 6.48 mutant expressed in HEK293 cell membrane. Type of assay: cell-based. The method, boiled down: as §3
Assay [7] addresses T1, Adenosine receptor A2a. Put plainly: Displacement of [3H]ZM-241,385 from human N-terminal FLAG-tagged adenosine A2A receptor expressed in HEK293 cell membrane by microbeta scintillation counting method. Type of assay: cell membranes. A digest of the protocol: as §3

The results in this text go back to ChEMBL document CHEMBL3817744, “5'-Substituted Amiloride Derivatives as Allosteric Modulators Binding in the Sodium Ion Pocket of the Adenosine A2A Receptor” (J Med Chem, 2016).

pIC50: −log10 of the molar value.

T1 sequence (P29274 whole entry): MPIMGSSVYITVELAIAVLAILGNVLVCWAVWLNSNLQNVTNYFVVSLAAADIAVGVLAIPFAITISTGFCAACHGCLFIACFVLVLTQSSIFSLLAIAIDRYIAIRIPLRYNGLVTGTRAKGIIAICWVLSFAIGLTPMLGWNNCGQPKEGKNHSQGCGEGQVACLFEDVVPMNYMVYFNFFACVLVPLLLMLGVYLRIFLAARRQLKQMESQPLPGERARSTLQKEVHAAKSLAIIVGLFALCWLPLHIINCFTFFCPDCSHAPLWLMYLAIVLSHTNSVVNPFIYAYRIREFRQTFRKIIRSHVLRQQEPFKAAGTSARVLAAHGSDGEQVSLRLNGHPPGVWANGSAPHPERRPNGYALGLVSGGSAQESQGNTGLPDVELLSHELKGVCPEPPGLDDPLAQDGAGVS

With `N=C(N)NC(=O)c1nc(Cl)c(NCCNCc2ccccc2)nc1N`, the Activity in [1] came to 65%; at Adenosine receptor A2a [2], 90%.

For the compound `NC(N)=NC(=O)c1nc(Cl)c(NCCCc2ccccc2)nc1N`, the Activity came out at 9% in assay [1] and 60% at Adenosine receptor A2a [2].

As to `CCCCOc1ccc(CCNc2nc(N)c(C(=O)N=C(N)N)nc2Cl)cc1`, the Activity came out at 3.4% in assay [1] and 66% on Adenosine receptor A2a [2].

For `NC(N)=NC(=O)c1nc(Cl)c(NCCc2ccc(Br)cc2)nc1N`, the figures for the Activity (in assay [1]; on Adenosine receptor A2a [2]) were 4.8% and 67%, respectively.

As for `N#CCCNc1nc(N)c(C(=O)NC(=N)N)nc1Cl`, the Activity in [1] was determined as 17%; on Adenosine receptor A2a [2], 65%.

As for `COc1cccc(CCNc2nc(N)c(C(=O)N=C(N)N)nc2Cl)c1.Cl`, the Activity in assay [1] worked out at 5.4%; on Adenosine receptor A2a [2], 41%. Moreover, the values for the TIME (at Adenosine receptor A2a [3]; in assay [5]) were 0.7 h and 0.0133 h, respectively. In addition, the values for the fold change (FC) (in [4]; on Adenosine receptor A2a [6]) were 3.4 and 1.5, respectively. Moreover, on Adenosine A2 receptor, the IC50 (in general, the concentration needed to halve the response being measured) turned out to be 0.25 µM. In the assay on HEK293, the Ratio IC50 turned out to be 32. The negative logarithm of the IC50 (pIC50) (as a rule, the negative decadic logarithm of the IC50, by convention in mol/L) at Adenosine receptor A2a [7] was 5.09.

With `CCN(CC)CCNc1nc(N)c(C(=O)NC(=N)N)nc1Cl`, the figures for the Activity (in [1]; at Adenosine receptor A2a [2]) were 53% and 85%, respectively.

As to `CCOc1ccc(CCNc2nc(N)c(C(=O)N=C(N)N)nc2Cl)cc1.O=C(O)C(F)(F)F`, the values for the Activity (in [1]; at Adenosine receptor A2a [2]) were 3.5% and 27%, respectively. Also, the TIME on Adenosine receptor A2a [3] is 0.667 h; in assay [5], 0.0217 h. Moreover, the fold change (FC) amounted to 2.1 in assay [4] and 1.5 at Adenosine receptor A2a [6]. The IC50 at Adenosine A2 receptor is 0.05 µM. The Ratio IC50 with HEK293 came to 76. Also, on Adenosine receptor A2a [7], the pIC50 is 5.47.

On to `CCOC(=O)CCNc1nc(N)c(C(=O)NC(=N)N)nc1Cl`, for which the Activity came out at 48% in assay [1] and 87% on Adenosine receptor A2a [2].

As to `N=C(N)NC(=O)c1nc(Cl)c(N)nc1N`, the Activity in assay [1] amounted to 11%; at Adenosine receptor A2a [2] it was 71%.

Take `N=C(N)NC(=O)c1nc(Cl)c(NCCC(=O)O)nc1N`: the values for the Activity (in [1]; at Adenosine receptor A2a [2]) were 70% and 96%, respectively.

`NC(N)=NC(=O)c1nc(Cl)c(NC2Cc3ccccc3C2)nc1N`: the Activity in assay [1] was 6.6%; on Adenosine receptor A2a [2] it was 68%.

On to `N=C(N)NC(=O)c1nc(Cl)c(NCc2ccccc2)nc1N`, for which the figures for the Activity (in assay [1]; at Adenosine receptor A2a [2]) were 21% and 77%, respectively.

In the case of `NC(N)=NC(=O)c1nc(Cl)c(NCCc2ccc(OCc3ccccc3)cc2)nc1N`, the Activity in assay [1] was found to be 4%; on Adenosine receptor A2a [2], 75%.

On to `NC(N)=NC(=O)c1nc(Cl)c(NCCc2ccc(Cl)c(Cl)c2)nc1N`, for which the Activity in assay [1] turned out to be 11%; at Adenosine receptor A2a [2], 82%.

On to `N=C(N)NC(=O)c1nc(Cl)c(N2CCCCCC2)nc1N` [N,N-HEXAMETHYLENEAMILORIDE], for which the Activity was 1.8% in assay [1] and 30% at Adenosine receptor A2a [2]. The TIME at Adenosine receptor A2a [3] amounted to 0.467 h; in assay [5] it was 0.0233 h. Moreover, the fold change (FC) in assay [4] was found to be 1.9; on Adenosine receptor A2a [6] it was 2.2. For the same compound, the IC50 at Adenosine A2 receptor came out at 0.27 µM. Moreover, the Ratio IC50 with HEK293 was found to be 19. Moreover, the pIC50 on Adenosine receptor A2a [7] is 5.29.

Turning to `N=C(N)NC(=O)c1nc(Cl)c(NCC(=O)O)nc1N`, the Activity is 111% in assay [1] and 88% at Adenosine receptor A2a [2].

Take `NC(N)=NC(=O)c1nc(Cl)c(NCCc2ccc(O)cc2)nc1N`: the values for the Activity (in assay [1]; at Adenosine receptor A2a [2]) were 9.5% and 72%, respectively.

On to `COc1ccc(CCNc2nc(N)c(C(=O)N=C(N)N)nc2Cl)cc1OC`, for which the Activity in assay [1] was determined as 1.8%; on Adenosine receptor A2a [2], 51%.

On to `N=C(N)NC(=O)c1nc(Cl)c(NCCc2nnn[nH]2)nc1N`, for which the Activity in assay [1] came out at 101%; on Adenosine receptor A2a [2] it was 99%.

Regarding `COc1ccc(CCNc2nc(N)c(C(=O)N=C(N)N)nc2Cl)cc1.Cl`, the values for the Activity (in assay [1]; on Adenosine receptor A2a [2]) were -0.4% and 31%, respectively. In addition, the TIME was found to be 0.733 h at Adenosine receptor A2a [3] and 0.0333 h in assay [5]. In addition, the figures for the fold change (FC) (in assay [4]; at Adenosine receptor A2a [6]) were 1.3 and 1.5, respectively. The IC50 on Adenosine A2 receptor turned out to be 0.12 µM. Besides, the Ratio IC50 with HEK293 came to 37. The compound also showed a pIC50 at Adenosine receptor A2a [7] of 5.36.

With `Cc1ccc(S(=O)(=O)NCCNc2nc(N)c(C(=O)NC(=N)N)nc2Cl)cc1`, the Activity was 32% in [1] and 85% on Adenosine receptor A2a [2].

Take `N=C(N)NC(=O)c1nc(Cl)c(NCc2ccncc2)nc1N`: the Activity amounted to 73% in assay [1] and 87% at Adenosine receptor A2a [2].

For the compound `NC(N)=NC(=O)c1nc(Cl)c(NCCc2ccc(Cl)cc2)nc1N`, the Activity in assay [1] is 32%; on Adenosine receptor A2a [2] it was 92%.

As for `NC(N)=NC(=O)c1nc(Cl)c(NCCc2ccc([N+](=O)[O-])cc2)nc1N`, the figures for the Activity (in assay [1]; at Adenosine receptor A2a [2]) were 5.8% and 68%, respectively.

As for `N=C(N)NC(=O)c1nc(Cl)c(NCc2cccnc2)nc1N`, the Activity in assay [1] was 46%; on Adenosine receptor A2a [2], 71%.

Take `N=C(N)NC(=O)c1nc(Cl)c(NCCc2ccccc2)nc1N`: the Activity is 1.1% in [1] and 54% at Adenosine receptor A2a [2].

Take `NC(N)=NC(=O)c1nc(Cl)c(NCCc2ccc(OC(F)(F)F)cc2)nc1N`: the Activity in assay [1] is 5.2%; at Adenosine receptor A2a [2], 63%.

On to `C=CCOc1ccc(CCNc2nc(N)c(C(=O)N=C(N)N)nc2Cl)cc1`, for which the Activity in assay [1] was determined as 2.2%; on Adenosine receptor A2a [2], 43%.

`Cl.NC(N)=NC(=O)c1nc(Cl)c(NCCc2ccc3c(c2)OCO3)nc1N`: the Activity in assay [1] was 1%; on Adenosine receptor A2a [2], 35%. Besides, the TIME on Adenosine receptor A2a [3] amounted to 1.02 h; in [5], 0.02 h. Moreover, the fold change (FC) in assay [4] came to 2.3. The IC50 on Adenosine A2 receptor came out at 0.07 µM. In addition, the Ratio IC50 in the assay on HEK293 amounted to 80. For the same compound, the pIC50 at Adenosine receptor A2a [7] was 5.25.

Take `N=C(N)NC(=O)c1nc(Cl)c(NCCSCc2ccccc2)nc1N`: the results for the Activity (in [1]; at Adenosine receptor A2a [2]) were 35% and 84%, respectively.

In the case of `N=C(N)NC(=O)c1nc(Cl)c(NCc2ccc(F)cc2)nc1N`, the Activity in assay [1] is 48%; on Adenosine receptor A2a [2] it was 96%.

`Cc1ccc(CCNc2nc(N)c(C(=O)N=C(N)N)nc2Cl)cc1`: the results for the Activity (in [1]; at Adenosine receptor A2a [2]) were 2.1% and 50%, respectively.

For `N=C(N)NC(=O)c1nc(Cl)c(NCCS(=O)(=O)Cc2ccccc2)nc1N`, the values for the Activity (in [1]; on Adenosine receptor A2a [2]) were 18% and 82%, respectively.
